Assays:
[1] = tested on: Rattus norvegicus; experiment: Hypolipidemic activity was measured as reduction in rat serum cholesterol after oral administration in male Wistar rats at 100 mg/(kg day); format: functional
In short: (§1)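 Cholesterol-fed rats given the test compound orally by gavage on the last 3 days, with controls receiving vehicle (0.5% tragacanth mucilage). After overnight starvation, rats were killed under CO2 3 h after the last dose and bled by cardiac puncture. Serum cholesterol and triglyceride were measured by autoanalyzer and expressed as percentage reduction from control levels, with Student's t test.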

[2] = tested on: Rattus norvegicus; experiment: Hypolipidemic activity was measured as reduction in rat serum triglyceride after oral administration in male Wistar rats at 30 mg / (kg day); format: functional; in short: as §1
[3] = (§2) The therapeutic safety margin (TSM) is the ratio of the minimum lethal dose (mg/kg)to the MED; format: ADME, organism-based; settings: in vivo
In short: (§3)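 Young male Wistar rats, eight per group, on cholesterol/cholic acid-supplemented or normal diet; graded oral gavage doses daily for 14 days; vehicle controls (0.5% tragacanth mucilage). Mortalities recorded to give the minimum lethal daily dose. After overnight fasting, serum cholesterol assayed by autoanalyzer. MED is the dose giving a significant (t test) 30% cholesterol fall, from the log dose/response curve. TSM = minimum lethal dose/MED.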

[4] = tested on: Rattus norvegicus; experiment: Hypolipidemic activity was measured as reduction in rat serum cholesterol after oral administration in male Wistar rats at 10 mg / (kg day); format: functional; in short: as §1
[5] = tested on: Rattus norvegicus; experiment: Hypolipidemic activity was measured as reduction in rat serum cholesterol after oral administration in male Wistar rats at 1 mg / (kg day); format: functional; in short: as §1
[6] = tested on: Rattus norvegicus; experiment: Hypolipidemic activity was measured as reduction in rat serum triglyceride after oral administration in male Wistar rats at 3 mg / (kg day); format: functional; in short: as §1
[7] = tested on: Rattus norvegicus; experiment: Hypolipidemic activity was measured as reduction in rat serum cholesterol after oral administration in male Wistar rats at 30 mg / (kg day); format: functional; in short: as §1
[8] = tested on: Rattus norvegicus; experiment: Minimum effective dose (MED) is the dose (mg/kg)that cause significant reduction in serum cholesterol of 30% compared to concurrent controls.; format: functional; design: unit: mg/kg
In short: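 MED was calculated from the log dose/response curve as the dose giving a statistically significant 30% fall in serum cholesterol versus concurrent controls. Measured in the 3-day oral cholesterol-fed rat screen, or in a 2-week test: groups of eight young male Wistar rats on cholesterol/cholic acid-supplemented or normal diet, dosed orally by gavage daily for 14 days, vehicle 0.5% tragacanth mucilage.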

[9] = tested on: Rattus norvegicus; experiment: Hypolipidemic activity was measured as reduction in rat serum triglyceride after oral administration in male Wistar rats at 10 mg / (kg day); format: functional; in short: as §1
[10] = tested on: Rattus norvegicus; experiment: Hypolipidemic activity was measured as reduction in rat serum triglyceride after oral administration in male Wistar rats at 100 mg / (kg day); format: functional; in short: as §1
[11] = tested on: Rattus norvegicus; experiment: Hypolipidemic activity was measured as reduction in rat serum triglyceride after oral administration in male Wistar rats at 1; format: functional; in short: as §1
[12] = tested on: Rattus norvegicus; experiment: Hypolipidemic activity was measured as reduction in rat serum cholesterol after oral administration in male Wistar rats at 3 mg / (kg day); format: functional; in short: as §1
[13] = tested on: Rattus norvegicus; experiment: Hypolipidemic activity was measured as reduction in rat serum cholesterol after oral administration in male Wistar rats at 50 mg / (kg day); format: functional; in short: as §1
[14] = tested on: Rattus norvegicus; experiment: Hypolipidemic activity was measured as reduction in rat serum triglyceride after oral administration in male Wistar rats at 50 mg / (kg day); format: functional; in short: as §1
[15] = tested on: Rattus norvegicus; experiment: Hypolipidemic activity was measured as reduction in rat serum cholesterol after oral administration in male Wistar rats at 20 mg / (kg day); format: functional; in short: as §1
[16] = tested on: Rattus norvegicus; experiment: Hypolipidemic activity was measured as reduction in rat serum triglyceride after oral administration in male Wistar rats at 20 mg / (kg day); format: functional; in short: as §1
[17] = tested on: Rattus norvegicus; experiment: Hypolipidemic activity was measured as reduction in rat serum cholesterol after oral administration in male Wistar rats at 200 mg/(kg day); format: functional; in short: as §1
[18] = tested on: Rattus norvegicus; experiment: Hypolipidemic activity was measured as reduction in rat serum cholesterol after oral administration in male Wistar rats at 100 mg / (kg day); format: functional; in short: as §1
[19] = tested on: Rattus norvegicus; experiment: Hypolipidemic activity was measured as reduction in rat serum triglyceride after oral administration in male Wistar rats at 1 mg / (kg day); format: functional; in short: as §1
[20] = tested on: Rattus norvegicus; experiment: Hypolipidemic activity was measured as reduction in rat serum cholesterol after oral administration in male Wistar rats at 3 mg / (kg day);; format: functional; in short: as §1
[21] = tested on: Rattus norvegicus; experiment: Hypolipidemic activity was measured as reduction in rat serum triglyceride after oral administration in male Wistar rats at 3 mg / (kg day);; format: functional; in short: as §1
[22] = tested on: Rattus norvegicus; experiment: Hypolipidemic activity was measured as reduction in rat serum triglyceride after oral administration in male Wistar rats at 200 mg / (kg day); format: functional; in short: as §1
[23] = tested on: Rattus norvegicus; experiment: Hypolipidemic activity was measured as reduction in rat serum cholesterol after oral administration in male Wistar rats at 200 mg / (kg day); format: functional; in short: as §1
[24] = tested on: Rattus norvegicus; experiment: Hypolipidemic activity was measured as reduction in rat serum cholesterol after oral administration in male Wistar rats at 5 mg / (kg day); format: functional; in short: as §1
[25] = tested on: Rattus norvegicus; experiment: Hypolipidemic activity was measured as reduction in rat serum cholesterol after oral administration in male Wistar rats at 2.5 mg / (kg day); format: functional; in short: as §1
[26] = tested on: Rattus norvegicus; experiment: Hypolipidemic activity was measured as reduction in rat serum triglyceride after oral administration in male Wistar rats at 2.5 mg / (kg day); format: functional; in short: as §1
[27] = tested on: Rattus norvegicus; experiment: Hypolipidemic activity was measured as reduction in rat serum triglyceride after oral administration in male Wistar rats at 5 mg / (kg day); format: functional; in short: as §1
[28] = tested on: Rattus norvegicus; experiment: xHypolipidemic activity was measured as reduction in rat serum cholesterol after oral administration in male Wistar rats at 10 mg / (kg day); format: functional; in short: as §1
[29] = as §2; format: functional; in short: as §3

| Compound | Reduction [1] [%] | therapeutic safety margin (minimum lethal dose / MED) [3] | Reduction [4] [%] | MED [8] | Reduction [9] [%] | Reduction [10] [%] | Reduction [13] [%] | Reduction [14] [%] | Reduction [15] [%] | Reduction [16] [%] | also measured |
| --- | --- | --- | --- | --- | --- | --- | --- | --- | --- | --- | --- |
| Cc1noc(C)c1C(c1ccc(C(C)C)cc1)N1CCN(CCO)CC1 (stereo not drawn) | 84 | 100 | 76 | 2 | 56 | 84 | – | – | – | – | Reduction [2]: 16%; Reduction [5]: 5%; Reduction [6]: 29%; Reduction [7]: 77%; Reduction [11]: 7%; Reduction [12]: 50% |
| COc1ccccc1C(c1ccns1)N1CCN(C)CC1 (stereo not drawn) | 38 | – | – | 80 | – | 13 | 31 | 32 | 3 | 22 | – |
| Cc1cc(C(c2ccccc2)N2CCN(C)CC2)sn1 (stereo not drawn) | – | – | – | – | – | – | – | – | – | – | Reduction [17]: 36%; Reduction [18]: 21% |
| Cc1noc(C)c1C(c1ccc(C(C)C)cc1)N1CCNCC1 (stereo not drawn) | 86 | 50 | 76 | 1 | 82 | 96 | – | – | – | – | Reduction [19]: 22%; Reduction [2]: 94%; Reduction [5]: 19%; Reduction [20]: 72%; Reduction [21]: 45%; Reduction [7]: 85% |
| Cc1cc(C(c2ccc(Cl)cc2)N2CCN(C)CC2)sn1 (stereo not drawn) | – | – | – | – | – | 2 | – | – | – | – | Reduction [17]: 67%; Reduction [18]: 15%; Reduction [22]: 19% |
| Cc1cc(C(c2ccccc2C)N2CCN(C)CC2)sn1 (stereo not drawn) | – | 10 | – | 22 | – | – | 56 | 26 | 27 | 14 | Reduction [23]: 65%; Reduction [22]: 84% |
| Cc1cc(C(c2ccccc2Cl)N2CCN(C)CC2)sn1 (stereo not drawn) | 61 | 15 | – | 30 | – | 44 | 63 | 50 | 16 | 8 | – |
| CN1CCN(C(c2ccns2)c2ccccc2Cl)CC1 (stereo not drawn) | 67 | 5 | 31 | 10 | 12 | 52 | – | – | 43 | 15 | – |
| CC(C)c1ccc(C(c2ccns2)N2CCN(C)CC2)cc1 (stereo not drawn) | 86 | 14 | 57 | 6 | 63 | 81 | 82 | 67 | – | – | Reduction [24]: 39%; Reduction [25]: 26%; Reduction [26]: 15%; Reduction [27]: 29% |
| CCC(C)c1ccc(C(c2cc(C)ns2)N2CCN(C)CC2)cc1 (stereo not drawn) | 72 | 20 | – | 14 | 15 | 87 | – | – | – | – | Reduction [2]: 55%; Reduction [7]: 67%; Reduction [28]: 19% |
| CN1CCN(C(c2ccccc2)c2ccccc2)CC1 [CYCLIZINE] | – | – | – | 30 | – | – | – | – | – | – | Ratio [29]: 10 |
